An excerpt weighted towards active compounds, which were near 3.5% of everything screened.
TCR CD3 inh: inhibitors of human TCR-CD3 interaction, primary screen, biochemical, fluorescence, TAMRA-labeled TCR probe; 360,000 tested, 0.37% active; inhibition, % at 9.4 µM; in the data active = inhibition above about 19%;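 note: recombinant mutant TCR 2C K166C tagged with TAMRA read by polarization; 0% = receptor in buffer alone and 100% = receptor with positive control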
HTRA1 inh: HTRA1 serine protease inhibitors, primary screen, biochemical, fluorescence polarization, HTS; recombinant HTRA1, FP-rhodamine activity-based probe; Q92743; 340,000 tested, 0.5% active; inhibition, % at 5.96 µM; in the data active = inhibition above about 36%;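 note: 0% = enzyme with DMSO and 100% = wells lacking enzyme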
PRMT1 inh: PRMT1 methyltransferase inhibitors, primary screen, biochemical, fluorescence polarization; Protein arginine N-methyltransferase 1 (Homo sapiens), Q99873; recombinant PRMT1, activity-based probe fluorescence polarization; inhibition, % at 2.79 µM; 370,000 tested, 1.3% active; AID 652257, 2013;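 active = inhibition above about 21% made by adding two undisclosed values, limit read from the data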
mABHD4 FP: ABHD4 inhibitors, primary screen, biochemical, fluorescence polarization, mouse. AID 720543, 2013. purified mABHD4, FP-Rh probe fluorescence polarization. inhibition, % at 8.92 µM. 370,000 tested, 0.54% active;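 active = inhibition exceeding the mean over every tested compound plus 3 SD, cut at about 30% in these data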;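 note: 0% = plate median of compound wells and 100% = S159A mutant with DMSO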
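Assay system: Wild-type mouse ABHD4 protein | Medium: HEPES pH 7.0 buffer, 150 mM NaCl, 0.01% Pluronic F-127 | Incubation: Enzyme–compound pre-incubation 45 min, then probe 60 min, both 25 °C | Technique: Fluorescence polarization with parallel and perpendicular emission, 525/598 nm | Evaluation: % inhibition of FP-Rh probe binding versus controls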
SIAE inh: human SIAE inhibitors, primary screen, biochemical, fluorescence polarization, FP-Rh probe, 1536-well HTS; Sialate O-acetylesterase (Homo sapiens), Q9HAT2; SIAE FP-Rh probe binding; inhibition, % at 9.66 µM; 370,000 tested, 0.69% active; AID 1053197, 2014;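 active = inhibition above a cutoff: mean of compounds within the control limits plus 3 SD of those, cut at about 17% in these data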;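 note: 0% = plate median of compound wells and 100% = probe without SIAE protein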
Target sequence (Q9HAT2 whole entry, looked up): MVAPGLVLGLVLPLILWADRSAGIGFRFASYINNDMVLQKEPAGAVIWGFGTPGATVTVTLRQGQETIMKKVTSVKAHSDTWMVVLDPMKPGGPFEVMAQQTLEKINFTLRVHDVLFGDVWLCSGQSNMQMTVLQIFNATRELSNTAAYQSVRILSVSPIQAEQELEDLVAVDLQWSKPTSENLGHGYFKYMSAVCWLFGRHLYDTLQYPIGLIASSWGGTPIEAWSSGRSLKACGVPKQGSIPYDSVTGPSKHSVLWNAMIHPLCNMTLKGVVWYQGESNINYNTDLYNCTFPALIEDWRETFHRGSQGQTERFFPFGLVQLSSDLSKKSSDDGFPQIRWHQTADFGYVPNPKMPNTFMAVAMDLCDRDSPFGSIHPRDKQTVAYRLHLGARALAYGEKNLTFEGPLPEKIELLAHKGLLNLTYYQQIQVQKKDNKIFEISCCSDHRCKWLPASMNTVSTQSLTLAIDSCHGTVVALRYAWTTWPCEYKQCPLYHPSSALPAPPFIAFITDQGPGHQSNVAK
rCAG RNA binder: binders of r(CAG) RNA repeats, primary screen, biochemical, fluorescence | r(CAG) RNA repeat, TO-PRO-1 dye displacement fluorescence | inhibition, % at 3 µM | 370,000 tested, 1.3% active;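 active = inhibition above the plate cutoff, the mean of all test compounds on that plate plus 3 SD, cut at about 35% in these data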;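 note: 0% = DMSO alone and 100% = 100 µM mitoxantrone as full dye displacement; higher means more dye released from RNA so lower well fluorescence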
rCAG bind conf: small molecules binding CAG repeat RNA – biochemical, fluorescence, confirmation; r(CAG) RNA repeat, TO-PRO-1 dye displacement fluorescence; 4,300 tested, 70% active; inhibition, % at 3 µM; AID 652065, 2013; shares compounds with rCAG RNA binder;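 active = inhibition above a per-plate cutoff, the mean inhibition of sample wells plus 3 SD, cut at about 35% in these data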;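 note: loss of TO-PRO-1 fluorescence as compound displaces dye from 1x1 AA loop RNA; 0% = DMSO only wells and 100% = 100 µM mitoxantrone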
DNA CAG counter: displacement of TO-PRO-1 from CAG DNA duplex, counter-screen for rCAG RNA repeat binder project, biochemical, fluorescence, TO-PRO-1 dye, d(CAG) DNA oligo; inhibition, % at 3 µM; 4,300 tested, 94% active; AID 652068, 2013; d(CAG) DNA oligo TO-PRO-1 dye displacement; shares compounds with rCAG RNA binder;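 active = inhibition above its plate's cutoff, the mean test-well inhibition plus 3 SD, cut at about 4.8% in these data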;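 note: 0% = DNA dye mix with DMSO and 100% = 100 µM mitoxantrone; hits displace the dye from DNA and so lower well fluorescence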
* = called active by the depositor; . = not tested or not shown.

SMILES	TCR CD3 inh	HTRA1 inh	PRMT1 inh	mABHD4 FP	SIAE inh	rCAG RNA binder	rCAG bind conf	DNA CAG counter
O=C(O)CCCN1C(=O)C2C3CC(C2C1=O)C1C(c2ccccc2)c2sc(=O)[nH]c2SC31 (stereo unspecified)	3	2	12	-2	6	8	.	.
CNC(=O)C[C@@H]1CC[C@@H]2[C@H](COc3ccc(NC(=O)c4cccc(F)c4)cc3C(=O)N2C)O1	.	.	3	5	4	1	.	.
CCOC(=O)c1c(NC(=O)CC2Sc3ccc(C(F)(F)F)cc3NC2=O)sc(C)c1C (stereo unspecified)	-2	2	-3	0	11	5	.	.
Cn1c(SC/C=C/c2ccccc2)nnc1-c1cccnc1	.	.	-5	-5	-11	4	.	.
O=C(NCC(c1cccs1)N1CCOCC1)c1ccccc1NS(=O)(=O)c1ccc(Cl)c([N+](=O)[O-])c1 (stereo unspecified)	12	2	-1	-5	4	78*	78*	36*
Brc1cc2c(cc1COc1ccc(-c3nn[nH]n3)cc1)OCO2	6	-26	1	-26	-4	35*	25	6.5*
CC(=O)Nc1ccc(S(=O)(=O)Nc2nc3ccccc3nc2Nc2ccc3ccccc3c2)cc1	-5	2	0	18	-1	75*	93*	82*
Cc1ccc(-c2nc3nc4ccccc4nc3n2Cc2ccco2)cc1	0	-10	2	-8	-4	2	.	.
Cn1c(SCC(=O)NCCN2CCCCC2)nc2cccnc21	.	.	-6	0	3	2	.	.
Cc1cccc(OCCCC(=O)Nc2ccc(S(=O)(=O)Nc3onc(C)c3C)cc2)c1C	9	0	2	2	-1	59*	32	8.5*
CC(=O)c1ccc(NC(=O)CN2C(=O)/C(=C/C=C/c3ccccc3)SC2=S)cc1	-12	-27	9	-45	-18	38*	22	15*
O=C(Cn1c(-c2cncs2)nc2ccccc21)N1CCCCC1	.	.	5	3	1	0	.	.
Cc1c(CCC(=O)O)c(=O)oc2cc(OCc3cccc(Cl)c3)ccc12	-2	-5	-1	-15	-12	38*	36*	9.1*
CCCC[C@@H]1C=C(C(=O)O)[C@H](c2ccc3c(c2)OCO3)N1S(=O)(=O)c1ccc(C)cc1	-1	4	2	6	-4	45*	39*	11*
CC(=O)N(C)c1ccc(NC(=S)NC(=O)/C=C/c2ccco2)cc1	12	0	6	5	0	6	.	.
O=C(O)/C(=C\c1cccc(C(F)(F)F)c1)c1ccc(S(=O)(=O)N2CCCC2)s1	7	-9	-3	2	1	36*	26	5.5*
Cc1ccc(S(=O)(=O)NN=C(c2ccccc2)c2cccs2)cc1	4	-1	-4	-13	-5	36*	19	6.7*
O=C(O)COc1ccc(/C=N/NC(=O)/C(=C/C=C/c2ccccc2)NC(=O)c2ccccc2)cc1	-8	-9	-1	-3	-6	53*	43*	17*
Cc1ccc(C(=O)O)cc1NC(=S)NC(=O)C(c1ccccc1)c1ccccc1	2	-30	-3	-14	-8	58*	38*	10*
Cc1ccc(-c2cc(C(=O)NN=Cc3ccc(-c4ccccc4)cc3)[nH]n2)cc1	.	.	-5	2	2	10	.	.
O=C(Nc1ccc(S(=O)(=O)Nc2nccs2)cc1)c1nn(-c2ccc(F)cc2)ccc1=O	-1	8	7	16	-14	46*	45*	20*
CC(C)C[C@@H]1COc2cc(N3CCCC3)ccc2S(=O)(=O)N1C	.	.	1	7	0	-2	.	.
COC(=O)c1ccccc1NC1OC(=O)c2ccccc21 (stereo unspecified)	2	-5	6	-19	-8	6	.	.
Cc1ccc(NC(=O)c2ccccc2NS(=O)(=O)c2ccc(Cl)s2)cc1	3	-43	-2	-38	-10	85*	72*	34*
Cc1cc(C)cc(C(=O)OCCN2CCN(C3CN(Cc4cn(Cc5ccc([N+](=O)[O-])cc5)nn4)S(=O)(=O)C3)CC2)c1 (stereo unspecified)	.	.	3	-8	-1	8	.	.
SMILES	TCR CD3 inh	HTRA1 inh	PRMT1 inh	mABHD4 FP	SIAE inh	rCAG RNA binder	rCAG bind conf	DNA CAG counter
O=C(CCN1C(=O)/C(=C\c2cccs2)SC1=S)Nc1ccc(C(=O)O)cc1	-6	-8	0	-22	-5	55*	40*	11*
Cc1ccc2oc(-c3cccc(NC(=S)NC(=O)c4cccs4)c3)nc2c1	0	-3	2	6	-3	1	.	.
O=C(NCC(c1cccs1)N1CCOCC1)c1ccccc1NS(=O)(=O)c1cccc([N+](=O)[O-])c1 (stereo unspecified)	1	1	2	5	3	48*	40*	11*
Fc1cccc2sc(Nc3nc4cc5c(cc4s3)OCO5)nc12	-4	-2	0	9	13	67*	54*	33*
O=C(O)c1[nH]c2ccc(Cl)cc2c1CC(=O)N1CCN(c2ccccc2)CC1	0	-8	2	1	0	41*	42*	12*
O=C1CC(=O)N(C2CCCCC2)C(=O)N1c1ccccc1S(=O)(=O)Oc1ccccc1	-5	.	-3	-12	-12	59*	26	8.0*
O=C(CCN1CCCCCC1)c1ccccc1	1	-4	-2	5	1	-1	.	.
CCSCCc1nnc(NC(=O)Nc2cccc(C(F)(F)F)c2)s1	1	-22	2	-12	-7	38*	27	19*
COC(=O)[C@]1(CNC(=O)Nc2ccc(C)c(Cl)c2)CC(=O)N(C)[C@@H]1c1ccccc1	.	.	-5	-4	3	2	.	.
COc1cccc(NC(=O)Nc2nnc(Cc3ccccc3F)s2)c1	6	-6	-3	-2	-12	40*	22	14*
Cc1cc(C)cc(NC(=O)O[C@@H]2CC[C@@]34CCCN3C(=O)CCC[C@H]4C2)c1	.	.	-6	2	2	.	.	.

From PubChem BioAssay
